Columns and labels:
DU145 (PSMA−) tumors = assay: In vivo imaging and biodistribution, DU145 xenograft; parameters: species or system mouse; details: DU145 model, 17 nmol/kg tail vein, 1–72 h
LNCaP (PSMA+) tumors = assay: In vivo imaging and biodistribution, LNCaP xenograft; parameters: species or system mouse; details: for ex vivo tissue biodistribution: 72 h postinjection, 17 nmol/kg; for whole body fluorescence signal over time: LNCaP model, 17 nmol/kg tail vein, 1–72 h
In short: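 Male athymic nu/nu mice (5 weeks old) carried subcutaneous LNCaP (5 × 10^6 cells) or DU145 (1 × 10^6 cells) flank tumours in 1:1 HBSS/Matrigel, grown to 100–150 mm3. Each received one tail-vein injection of 17 nmol/kg in 1% DMSO/99% saline (n = 3). Whole-body imaging ran at 1, 4, 24, 48 and 72 h (ex 685, em 800 nm). At 72 h, tumours, liver, kidney, heart and blood were excised, rinsed, weighed and imaged ex vivo, and mean AFU/mg was calculated.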

[1] = Pharmacokinetic profile in rats; details: rat; for presence in plasma over time: single IV 0.1 μmol/kg
rhPSMA = rhPSMA (Homo sapiens, UniProt Q04609); assay: PSMA enzyme inhibition assay; format: biochemical
Chain of rhPSMA (Q04609 whole entry): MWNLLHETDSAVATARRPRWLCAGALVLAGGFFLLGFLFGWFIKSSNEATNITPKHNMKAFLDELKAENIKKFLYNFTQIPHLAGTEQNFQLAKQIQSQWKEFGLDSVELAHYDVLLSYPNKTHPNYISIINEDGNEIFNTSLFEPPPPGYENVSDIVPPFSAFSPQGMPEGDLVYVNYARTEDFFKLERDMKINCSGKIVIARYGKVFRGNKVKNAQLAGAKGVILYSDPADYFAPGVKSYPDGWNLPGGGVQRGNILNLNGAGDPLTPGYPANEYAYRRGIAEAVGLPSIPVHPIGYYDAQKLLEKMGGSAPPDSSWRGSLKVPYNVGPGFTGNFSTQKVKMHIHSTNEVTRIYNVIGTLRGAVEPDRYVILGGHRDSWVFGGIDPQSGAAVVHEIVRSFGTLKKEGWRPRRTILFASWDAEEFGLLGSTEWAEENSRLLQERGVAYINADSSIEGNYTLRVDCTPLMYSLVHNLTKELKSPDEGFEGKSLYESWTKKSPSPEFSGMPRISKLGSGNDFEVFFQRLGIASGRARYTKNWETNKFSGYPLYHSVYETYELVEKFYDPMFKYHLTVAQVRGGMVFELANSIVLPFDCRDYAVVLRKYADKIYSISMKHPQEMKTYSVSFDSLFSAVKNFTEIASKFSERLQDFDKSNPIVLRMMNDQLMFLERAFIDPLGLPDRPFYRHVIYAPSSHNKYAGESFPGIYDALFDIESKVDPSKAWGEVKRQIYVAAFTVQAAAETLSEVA

TTR in human serum = TTR in human serum (Homo sapiens, UniProt P02766); assay: Fluorescent probe exclusion; format: binding; details: for TTR occupancy: 10 μM ligand, human serum (TTR ∼5 μM), after 3 h relative to probe alone
human TTR = human TTR (Homo sapiens, UniProt P02766); assay: Fluorescence polarization; format: binding
[2] = target: Cathepsin B from human liver (Homo sapiens, UniProt P07858); assay: MMAE release following cathepsin B cleavage; format: in vitro ADME; details: 20 μM compound, cathepsin B 100 nM, pH 5.5, 37 °C, within 15 min
In short: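 Human liver cathepsin B was activated for 15 min at ambient temperature in 25 mM sodium acetate, 1 mM EDTA and 9.2 mM DTT, pH 5.5. It was then used at 100 nM with 20 μM substrate in 25 mM sodium acetate/1 mM EDTA, pH 5.5, at 37 °C. Aliquots taken at 0, 15, 30 min, 1 h and 2 h were quenched in acidified acetonitrile–water, chilled and centrifuged. Free MMAE was quantified by HPLC-UV at 210 nm, and its identity was confirmed by LC–MS/MS.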

Structure (SMILES) | Ki (rhPSMA; Ki on PSMA, absence of TTR) | TTR occupancy (TTR in human serum) | Kd (human TTR) | whole body fluorescence signal over time (DU145 (PSMA−) tumors) | ex vivo tissue biodistribution (LNCaP (PSMA+) tumors) | whole body fluorescence signal over time (LNCaP (PSMA+) tumors) | presence in plasma over time [1] | further results
CC[C@H](C)[C@@H]([C@@H](CC(=O)N1CCC[C@H]1[C@H](OC)[C@@H](C)C(=O)N[C@H](C)[C@@H](O)c1ccccc1)OC)N(C)C(=O)[C@@H](NC(=O)[C@H](C(C)C)N(C)C(=O)OCc1ccc(NC(=O)[C@H](CCCNC(N)=O)NC(=O)[C@@H](NC(=O)CCCCCN2C(=O)CC(SCCC(=O)N[C@@H](Cc3cn(CCOCCNCCCCCCOc4cc(OCCCc5c(C)n[nH]c5C)cc(C(=O)O)c4)nn3)C(=O)NCCCCCC(=O)NCCCC[C@H](NC(=O)N[C@@H](CCC(=O)O)C(=O)O)C(=O)O)C2=O)C(C)C)cc1)C(C)C (stereo partly shown) [TFM2] | – | – | – | – | – | – | – | MMAE release [2]: 98%
Cc1n[nH]c(C)c1CCCOc1cc(OCCCCCCN)cc(C(=O)O)c1 [ligand 2] | – | – | 0.0489 µM | – | – | – | – | receptor occupancy at 10 µM (TTR in human serum; read-out: TTR occupancy): 80.4 ± 0.7%
C#CCC(N)C(=O)NCCCCCC(=O)NCCCCC(NC(=O)NC(CCC(=O)O)C(=O)O)C(=O)O (stereo not shown) [ligand 22] | 0.0095 µM | – | – | – | – | – | – | –
O=C(O)c1ccc2nc(-c3cc(Cl)cc(Cl)c3)oc2c1 [tafamidis, reference compound] | – | 50.8 ± 2.0% | – | – | – | – | – | –

More lines, main results first:

Ki (rhPSMA; Ki on PSMA, absence of TTR) | TTR occupancy (TTR in human serum) | Kd (human TTR) | Structure (SMILES) | whole body fluorescence signal over time (DU145 (PSMA−) tumors) | ex vivo tissue biodistribution (LNCaP (PSMA+) tumors) | whole body fluorescence signal over time (LNCaP (PSMA+) tumors) | presence in plasma over time [1] | further results
0.0207 µM | – | – | C#CC[C@H](NC(=O)CCCCC[N+]1=C(C=CC2=CC(=CC=C3N(C)c4ccc(S(=O)(=O)O)cc4C3(C)C)CCC2)C(C)(C)c2cc(S(=O)(=O)[O-])ccc21)C(=O)NCCCCCC(=O)NCCCC[C@H](NC(=O)N[C@@H](CCC(=O)O)C(=O)O)C(=O)O [BFM1] | significantly reduced at 4 h postinjection and reduced to the background level at 24 h | accumulated predominantly in PSMA expressing LNCaP tumors, with no substantial fluorescence activity in other tissues except kidneys | significantly reduced at 4 h postinjection and reduced to the background level at 24 h | no measurable amount of BFM1 after 4 h | –
0.0328 µM | 57.6 ± 1.9% | 0.374 µM | Cc1n[nH]c(C)c1CCCOc1cc(OCCCCCCNCCOCCn2cc(C[C@H](NC(=O)CCCCC[N+]3=C(C=CC4=CC(=CC=C5N(C)c6ccc(S(=O)(=O)O)cc6C5(C)C)CCC4)C(C)(C)c4cc(S(=O)(=O)[O-])ccc43)C(=O)NCCCCCC(=O)NCCCC[C@H](NC(=O)N[C@@H](CCC(=O)O)C(=O)O)C(=O)O)nn2)cc(C(=O)O)c1 [TFM1] | maintained a very high fluorescence signal at 4 h and the signal was maintained for up to 48 h postinjection | accumulated predominantly in PSMA expressing LNCaP tumors, with no substantial fluorescence activity in other tissues except kidneys | maintained a very high fluorescence signal at 4 h and the signal was maintained for up to 48 h postinjection | still present even after 24 h | fold enhanced uptake in LNCaP compared to BFM1 (LNCaP (PSMA+) tumors; excised tumors, 72 h): ~3 fold; fold higher fluorescent signal in LNCaP compared to DU145 tumors (LNCaP (PSMA+) tumors; excised tumors, 72 h): ~7 fold; fold higher MRT compared to BFM1 ([1]; IV 0.1 μmol/kg): ~16 fold; fold increase in t1/2 compared to BFM1 ([1]; IV 0.1 μmol/kg): ~6.6 fold; Ki (rhPSMA; Ki on PSMA in the presence of TTR, 1 μM TTR): 0.0338 µM

— paper PMC6607395 (Molecular Pharmaceutics, 2019)
